Reference: ChEMBL document CHEMBL4689842, “EUbOPEN Chemogenomics Library wave 1” (2021)

Tests used:
Assay type in all cases: toxicity, cell-based
U2OS = assay: Incucyte cell viability with U2OS; conditions: human, 10 µM, compound concentration 10 uM; note: filed as whole numbers so only -1 and 0 and 1 occur
Fibroblast [1] = assay: Incucyte cell viability with human fibroblast; conditions: 10 µM, compound concentration 10 uM; note: filed as whole numbers so only -1 and 0 and 1 occur
Fibroblast [2] = assay: Multiplex assay against human fibroblast
How it was run: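 Cells stained live at seeding with Hoechst33342, BioTracker Green Microtubule Cytoskeleton Dye, MitoTracker Red and Annexin V Alexa Fluor 680 were imaged on a CQ1 microscope at 37°C and 5% CO2 after compound addition. Their classification by CellPathfinder machine-learning gating ran from Hoechst high-intensity objects versus normal cells, to healthy, pyknosed or fragmented nuclei among normal cells, to mitotic or apoptotic among pyknosed cells. Tubulin, mitochondrial-mass and membrane-permeability phenotypes are per cents of healthy-nucleus cells.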

[3] = 0 h, replicate number 1, timepoint 0 hours
[4] = 24 h, replicate number 1, timepoint 24 hours
[5] = 12 h, 1 µM, compound concentration 1 uM, replicate 1
[6] = 12 h, 1 µM, compound concentration 1 uM, replicate 2
[7] = 12 h, 10 µM, compound concentration 10 uM, replicate 1
[8] = 12 h, 10 µM, compound concentration 10 uM, replicate 2
[9] = 24 h, 1 µM, compound concentration 1 uM, replicate 1
[10] = 24 h, 1 µM, compound concentration 1 uM, replicate 2
[11] = 24 h, 10 µM, compound concentration 10 uM, replicate 1
[12] = 24 h, 10 µM, compound concentration 10 uM, replicate 2
[13] = 48 h, 1 µM, compound concentration 1 uM, replicate 1
[14] = 48 h, 1 µM, compound concentration 1 uM, replicate 2
[15] = 48 h, 10 µM, compound concentration 10 uM, replicate 1
[16] = 48 h, 10 µM, compound concentration 10 uM, replicate 2

Cc1ccc(S(=O)(=O)NC2c3ccccc3Oc3ccccc32)cc1
Growth Rate (U2OS; [3]): 0 | Growth Rate (U2OS; 18 h, replicate number 2, timepoint 18 hours): 1 | Growth Rate (U2OS; [4]): 1 | Growth Rate (U2OS; 24 h, replicate number 2, timepoint 24 hours): 0 | Growth Rate (Fibroblast [1]; [3]): 0 | Growth Rate (Fibroblast [1]; [4]): 1 | Population Apoptotic (%) (Fibroblast [2]; [5]): 57% | Population Fragmented Nuclei (%) (Fibroblast [2]; [5]): 25% | Population Healthy Nuclei (%) (Fibroblast [2]; [5]): 46% | Population Hoechst High Intensity Objects (%) (Fibroblast [2]; [5]): 11% | Population Membrane Permeable-Phenotype (%) (Fibroblast [2]; [5]): 25% | Population Mitochondria Different-Phenotype (%) (Fibroblast [2]; [5]): 6% | Population Mitotic Cells (%) (Fibroblast [2]; [5]): 42% | Population Normal (%) (Fibroblast [2]; [5]): 88% | Population Pyknosed Nuclei (%) (Fibroblast [2]; [5]): 27% | Population Tubulin-Different-Phenotype (%) (Fibroblast [2]; [5]): 27% | Total Cell Count (Fibroblast [2]; [5]): 105 | Population Apoptotic (%) (Fibroblast [2]; [6]): 0% | Population Fragmented Nuclei (%) (Fibroblast [2]; [6]): 10% | Population Healthy Nuclei (%) (Fibroblast [2]; [6]): 76% | Population Hoechst High Intensity Objects (%) (Fibroblast [2]; [6]): 4% | Population Membrane Permeable-Phenotype (%) (Fibroblast [2]; [6]): 0% | Population Mitochondria Different-Phenotype (%) (Fibroblast [2]; [6]): 16% | Population Mitotic Cells (%) (Fibroblast [2]; [6]): 100% | Population Normal (%) (Fibroblast [2]; [6]): 95% | Population Pyknosed Nuclei (%) (Fibroblast [2]; [6]): 12% | Population Tubulin-Different-Phenotype (%) (Fibroblast [2]; [6]): 2% | Total Cell Count (Fibroblast [2]; [6]): 49 | Population Apoptotic (%) (Fibroblast [2]; [7]): 80% | Population Fragmented Nuclei (%) (Fibroblast [2]; [7]): 41% | Population Healthy Nuclei (%) (Fibroblast [2]; [7]): 41% | Population Hoechst High Intensity Objects (%) (Fibroblast [2]; [7]): 17% | Population Membrane Permeable-Phenotype (%) (Fibroblast [2]; [7]): 56% | Population Mitochondria Different-Phenotype (%) (Fibroblast [2]; [7]): 54% | Population Mitotic Cells (%) (Fibroblast [2]; [7]): 20% | Population Normal (%) (Fibroblast [2]; [7]): 82% | Population Pyknosed Nuclei (%) (Fibroblast [2]; [7]): 16% | Population Tubulin-Different-Phenotype (%) (Fibroblast [2]; [7]): 17% | Total Cell Count (Fibroblast [2]; [7]): 218 | Population Apoptotic (%) (Fibroblast [2]; [8]): 95% | Population Fragmented Nuclei (%) (Fibroblast [2]; [8]): 42% | Population Healthy Nuclei (%) (Fibroblast [2]; [8]): 34% | Population Hoechst High Intensity Objects (%) (Fibroblast [2]; [8]): 6% | Population Membrane Permeable-Phenotype (%) (Fibroblast [2]; [8]): 44% | Population Mitochondria Different-Phenotype (%) (Fibroblast [2]; [8]): 0% | Population Mitotic Cells (%) (Fibroblast [2]; [8]): 4% | Population Normal (%) (Fibroblast [2]; [8]): 93% | Population Pyknosed Nuclei (%) (Fibroblast [2]; [8]): 23% | Population Tubulin-Different-Phenotype (%) (Fibroblast [2]; [8]): 50% | Total Cell Count (Fibroblast [2]; [8]): 106 | Population Apoptotic (%) (Fibroblast [2]; [9]): 50% | Population Fragmented Nuclei (%) (Fibroblast [2]; [9]): 26% | Population Healthy Nuclei (%) (Fibroblast [2]; [9]): 51% | Population Hoechst High Intensity Objects (%) (Fibroblast [2]; [9]): 19% | Population Membrane Permeable-Phenotype (%) (Fibroblast [2]; [9]): 28% | Population Mitochondria Different-Phenotype (%) (Fibroblast [2]; [9]): 10% | Population Mitotic Cells (%) (Fibroblast [2]; [9]): 50% | Population Normal (%) (Fibroblast [2]; [9]): 80% | Population Pyknosed Nuclei (%) (Fibroblast [2]; [9]): 22% | Population Tubulin-Different-Phenotype (%) (Fibroblast [2]; [9]): 53% | Total Cell Count (Fibroblast [2]; [9]): 119 | Population Apoptotic (%) (Fibroblast [2]; [10]): 25% | Population Fragmented Nuclei (%) (Fibroblast [2]; [10]): 5% | Population Healthy Nuclei (%) (Fibroblast [2]; [10]): 88% | Population Hoechst High Intensity Objects (%) (Fibroblast [2]; [10]): 7% | Population Membrane Permeable-Phenotype (%) (Fibroblast [2]; [10]): 7% | Population Mitochondria Different-Phenotype (%) (Fibroblast [2]; [10]): 15% | Population Mitotic Cells (%) (Fibroblast [2]; [10]): 75% | Population Normal (%) (Fibroblast [2]; [10]): 92% | Population Pyknosed Nuclei (%) (Fibroblast [2]; [10]): 6% | Population Tubulin-Different-Phenotype (%) (Fibroblast [2]; [10]): 13% | Total Cell Count (Fibroblast [2]; [10]): 65 | Population Apoptotic (%) (Fibroblast [2]; [11]): 75% | Population Fragmented Nuclei (%) (Fibroblast [2]; [11]): 35% | Population Healthy Nuclei (%) (Fibroblast [2]; [11]): 53% | Population Hoechst High Intensity Objects (%) (Fibroblast [2]; [11]): 16% | Population Membrane Permeable-Phenotype (%) (Fibroblast [2]; [11]): 64% | Population Mitochondria Different-Phenotype (%) (Fibroblast [2]; [11]): 43% | Population Mitotic Cells (%) (Fibroblast [2]; [11]): 25% | Population Normal (%) (Fibroblast [2]; [11]): 83% | Population Pyknosed Nuclei (%) (Fibroblast [2]; [11]): 11% | Population Tubulin-Different-Phenotype (%) (Fibroblast [2]; [11]): 28% | Total Cell Count (Fibroblast [2]; [11]): 170 | Population Apoptotic (%) (Fibroblast [2]; [12]): 100% | Population Fragmented Nuclei (%) (Fibroblast [2]; [12]): 10% | Population Healthy Nuclei (%) (Fibroblast [2]; [12]): 68% | Population Hoechst High Intensity Objects (%) (Fibroblast [2]; [12]): 4% | Population Membrane Permeable-Phenotype (%) (Fibroblast [2]; [12]): 20% | Population Mitochondria Different-Phenotype (%) (Fibroblast [2]; [12]): 14% | Population Mitotic Cells (%) (Fibroblast [2]; [12]): 0% | Population Normal (%) (Fibroblast [2]; [12]): 95% | Population Pyknosed Nuclei (%) (Fibroblast [2]; [12]): 21% | Population Tubulin-Different-Phenotype (%) (Fibroblast [2]; [12]): 43% | Total Cell Count (Fibroblast [2]; [12]): 84 | Population Apoptotic (%) (Fibroblast [2]; [13]): 42% | Population Fragmented Nuclei (%) (Fibroblast [2]; [13]): 33% | Population Healthy Nuclei (%) (Fibroblast [2]; [13]): 50% | Population Hoechst High Intensity Objects (%) (Fibroblast [2]; [13]): 19% | Population Membrane Permeable-Phenotype (%) (Fibroblast [2]; [13]): 22% | Population Mitochondria Different-Phenotype (%) (Fibroblast [2]; [13]): 4% | Population Mitotic Cells (%) (Fibroblast [2]; [13]): 57% | Population Normal (%) (Fibroblast [2]; [13]): 80% | Population Pyknosed Nuclei (%) (Fibroblast [2]; [13]): 15% | Population Tubulin-Different-Phenotype (%) (Fibroblast [2]; [13]): 37% | Total Cell Count (Fibroblast [2]; [13]): 111 | Population Apoptotic (%) (Fibroblast [2]; [14]): 75% | Population Fragmented Nuclei (%) (Fibroblast [2]; [14]): 17% | Population Healthy Nuclei (%) (Fibroblast [2]; [14]): 75% | Population Hoechst High Intensity Objects (%) (Fibroblast [2]; [14]): 14% | Population Membrane Permeable-Phenotype (%) (Fibroblast [2]; [14]): 15% | Population Mitochondria Different-Phenotype (%) (Fibroblast [2]; [14]): 6% | Population Mitotic Cells (%) (Fibroblast [2]; [14]): 25% | Population Normal (%) (Fibroblast [2]; [14]): 85% | Population Pyknosed Nuclei (%) (Fibroblast [2]; [14]): 6% | Population Tubulin-Different-Phenotype (%) (Fibroblast [2]; [14]): 34% | Total Cell Count (Fibroblast [2]; [14]): 68 | Population Apoptotic (%) (Fibroblast [2]; [15]): 42% | Population Fragmented Nuclei (%) (Fibroblast [2]; [15]): 27% | Population Healthy Nuclei (%) (Fibroblast [2]; [15]): 66% | Population Hoechst High Intensity Objects (%) (Fibroblast [2]; [15]): 7% | Population Membrane Permeable-Phenotype (%) (Fibroblast [2]; [15]): 20% | Population Mitochondria Different-Phenotype (%) (Fibroblast [2]; [15]): 2% | Population Mitotic Cells (%) (Fibroblast [2]; [15]): 57% | Population Normal (%) (Fibroblast [2]; [15]): 92% | Population Pyknosed Nuclei (%) (Fibroblast [2]; [15]): 5% | Population Tubulin-Different-Phenotype (%) (Fibroblast [2]; [15]): 26% | Total Cell Count (Fibroblast [2]; [15]): 133 | Population Apoptotic (%) (Fibroblast [2]; [16]): 80% | Population Fragmented Nuclei (%) (Fibroblast [2]; [16]): 20% | Population Healthy Nuclei (%) (Fibroblast [2]; [16]): 72% | Population Hoechst High Intensity Objects (%) (Fibroblast [2]; [16]): 14% | Population Membrane Permeable-Phenotype (%) (Fibroblast [2]; [16]): 25% | Population Mitochondria Different-Phenotype (%) (Fibroblast [2]; [16]): 3% | Population Mitotic Cells (%) (Fibroblast [2]; [16]): 20% | Population Normal (%) (Fibroblast [2]; [16]): 85% | Population Pyknosed Nuclei (%) (Fibroblast [2]; [16]): 6% | Population Tubulin-Different-Phenotype (%) (Fibroblast [2]; [16]): 50% | Total Cell Count (Fibroblast [2]; [16]): 84
